EBNA-1 inh: blocks EBNA-1 binding to DNA. 0.34% of 300,000 active. EBNA-1 DNA binding, fluorescence polarization. AID 1950. inhibition, % at 14.8 µM; in the data active = inhibition above about 28%
EBV gp42 inh: inhibitors of Epstein-Barr virus glycoprotein 42; 0.42% of 220,000 active; inhibition, % (tested at 21.74 µM); Q1HVG2; Fluorescence polarization binding assay, mP read-out; in the data active = inhibition above about 50%
HCV NS3 hel inh: blocks Hepatitis C virus NS3 helicase unwinding. NS3 helicase DNA unwinding, Cy5 molecular beacon fluorescence. inhibition, % at 10.9 µM. 0.56% of 290,000 active;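 active = inhibition above the mean of all tested compounds plus 3 SD, set per campaign, cut at about 35% in these data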;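 note: 0% = DMSO wells and 100% = thioflavine S control wells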
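System: Hepatitis C virus NS3 helicase domain fragment enzyme | Reagent: Annealed dual-labelled DNA beacon duplex, ATP-started | Compound dosing: 10.9 µM single point, 0.8% DMSO | Incubation: 1 h reaction at 25 °C, ATP-initiated | Technique: Cy5 fluorescence | Evaluation: Percent inhibition from t60/t0 fluorescence ratio | Benchmarks: Low DMSO, high thioflavine S at 110 µM | Replication: Singlicate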
HCV core dimer: blocks dimerization of HCV core protein | TR-FRET GST/Flag-core106 dimerization, 1536-well | inhibition, % at 5 µM | 0.33% of 300,000 active | AID 1899;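 active = inhibition above the mean of all tested compounds plus 3 SD, set per screening campaign, cut at about 45% in these data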
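Assay system: Tagged HCV core106 pair (GST and Flag) | Buffer or medium: KF-containing HEPES buffer, pH 7.45, DTT, CHAPS, BSA | Also added: Eu donor and XL665 acceptor anti-tag antibodies | Dosing: One concentration, 5 µM, in 0.5% DMSO | Timing: 4 h at 22.5 °C | Technique: TR-FRET 671 and 617 nm emission | Repeats: Singlicate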
ZTA DNA inh: counter-screen for EBNA-1 inhibitors: inhibitors of Epstein-Barr virus ZTA; AID 2234; inhibition, % at 11 µM; 0.15% of 320,000 active; P03206; ZTA-DNA binding, fluorescence polarization; in the data active = inhibition above about 33%
MEX-5 binding: C. elegans MEX-5 TCR-2 RNA binding activity; MEX-5/FITC-TCR2 RNA binding, fluorescence polarization; active compounds read low; AID 1832; 0.38% of 300,000 active; activity score (negative = inhibition of binding), % at 10 µM; Q9XUB2;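 active = inhibition past about -25% in most replicates, and total fluorescence under double the plate's negative control median, limit read from the data; inconclusive = replicates evenly split on the limit, or fluorescence at least double controls; inactive = too little inhibition in most replicates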;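 note: 0% = DMSO and -100% = 5 µM competing unlabeled TCR2 RNA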
Target sequence (Q9XUB2 whole entry, looked up): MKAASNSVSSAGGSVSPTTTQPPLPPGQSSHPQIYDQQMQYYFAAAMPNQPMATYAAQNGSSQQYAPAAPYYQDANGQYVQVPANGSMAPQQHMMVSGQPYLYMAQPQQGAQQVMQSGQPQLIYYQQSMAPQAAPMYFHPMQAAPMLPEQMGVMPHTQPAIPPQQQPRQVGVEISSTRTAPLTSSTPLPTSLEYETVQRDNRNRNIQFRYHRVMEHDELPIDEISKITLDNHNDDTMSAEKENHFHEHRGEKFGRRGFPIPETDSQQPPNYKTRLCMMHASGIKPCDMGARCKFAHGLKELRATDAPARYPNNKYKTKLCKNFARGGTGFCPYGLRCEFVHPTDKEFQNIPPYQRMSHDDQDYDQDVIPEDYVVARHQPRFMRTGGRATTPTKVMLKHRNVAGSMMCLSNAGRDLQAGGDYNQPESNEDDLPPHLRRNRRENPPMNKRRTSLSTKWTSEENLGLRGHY
* marks the source's active call; other numbers are inactive results; u = inconclusive; x = not tested or not shown. Compounds with a hit are over-represented: about 1.7% of the library has one in this group of screens.

SMILES	EBNA-1 inh	EBV gp42 inh	HCV NS3 hel inh	HCV core dimer	ZTA DNA inh	MEX-5 binding
CC1(C)Cc2c(C#N)c(N3CCN(C(=O)c4ccccc4Cl)CC3)nc(-c3ccco3)c2CS1	8.1	-19.4	27.6	81.3*	-0.1	3.9
O=c1[nH]c(/C=C/c2ccccc2F)nc2ccccc12	x	x	-2.3	x	x	3.5
CCC(CC)c1nnc(NC(=O)COc2ccc3c(C)cc(=O)oc3c2)s1	1.6	-16.1	2.4	4.5	3.1	x
O=C(CNS(=O)(=O)c1ccc([N+](=O)[O-])cc1)N/N=C/c1ccc(O)cc1O	-2.2	x	7.1	-7.1	4.4	-57.0*
Cc1ccc(S(=O)(=O)Nc2c(C)cc(C)nc2Cl)cc1	-9.6	x	-3.8	1.2	4.7	-1.1
O=C(Nc1nnc(C2CC2)s1)C1Cc2ccccc2CN1S(=O)(=O)c1cccs1 (stereo unspecified)	1.8	-4.3	-2.5	66.8*	3.4	3.5
COc1ccccc1/C=C/C(=O)OCC(=O)Nc1c(C)nn(-c2ccccc2)c1C	x	x	x	x	-4.5	x
O=C(CSc1nnc(-c2ccco2)n1Cc1ccccc1)NC(=O)NCc1ccccc1	-9.6	-5.6	-4.1	27.4	4.0	0.2
O=C(NCCc1ccc(Cl)cc1)c1ccc(Br)s1	12.7	x	-2.5	-1.0	12.9	1.6
O=C(Nc1nnc(C2CC2)s1)C1Cc2ccccc2CN1C(=O)c1ccco1 (stereo unspecified)	-4.6	0.4	18.7	54.3*	-17.1	0.7
CCc1ccc(-c2csc(NC(=O)C3=NN(c4ccccc4)C(=O)CC3)n2)cc1	9.4	-17.9	10.3	42.3	3.5	-3.2
COc1cccc(N2CCN(C(=O)CSc3ccc(F)cc3)CC2)c1	-2.2	-14.0	17.6	0.1	0.6	x
Cc1ccc(C(NC(=O)C2CCCCC2)c2c(O)ccc3ccccc23)cc1 (stereo unspecified)	-8.6	59.8*	7.8	10.6	-14.3	2.2
CC(=O)Nc1ccc(N=Cc2nc(-c3ccc(C)cc3)oc2O)cc1	1.6	12.4	-5.0	65.5*	2.4	-31.1*
CCOc1ccccc1-n1nnnc1SCC(=O)NC(=O)NCc1ccco1	-8.4	-1.7	20.3	57.0*	-14.9	1.9
Cc1ccc(-c2nc3ccccc3s2)cc1NC(=S)NC(=O)/C=C/c1ccco1	-5.7	-2.3	4.3	51.7*	-9.0	1.2
Cc1oc2c(c(C)cc3oc(=O)c(CC(=O)N[C@H](C(=O)O)C(C)C)c(C)c32)c1C	x	x	7.3	x	x	0.8
CCCCN1C(=O)C2Cc3c([nH]c4ccccc34)CN2C1=S (stereo unspecified)	-7.8	51.9*	14.3	1.9	-0.2	-27.9*
Cc1ccccc1C(=O)Nc1ccc2c(C#N)c3nc4ccccc4nc3n2c1	4.4	112.3*	24.6	22.7	6.9	1.8
COc1ccc(N=Cc2nc(-c3ccco3)oc2O)cc1	4.1	-9.1	-2.4	-16.8	-4.4	-3.3
CCCCCN1CC(=O)N2Cc3[nH]c4ccccc4c3C[C@H]2C1=O	5.6	x	-16.8	5.3	5.1	-1.4
COc1cc(NC(=O)c2cc3ccccc3cc2O)c(OC)cc1Cl	-22.8	21.7	12.3	-6.7	-4.2	1.9
Cc1cc2nc3c(=O)[nH]c(=O)[nH]c3nc2c([N+](=O)[O-])c1N	x	149.5*	12.3	x	x	x
Cc1ccc2[nH]c(O)c(N=NC(=O)c3ccc(NS(=O)(=O)c4cccs4)cc3)c2c1	-9.3	58.4*	7.2	2.8	-18.1	-0.2
O=c1[nH]n(Cc2ccccc2)c2ccccc12	1.5	x	4.1	7.6	8.4	-2.0
CCOc1ccc(C(=O)COC(=O)C2COc3ccccc3O2)cc1 (stereo unspecified)	x	x	x	x	-12.7	x
Cc1sc(/C=C2\C(=O)ON=C2c2ccccc2)cc1Br	2.3	6.7	19.0	-1.7	-15.0	-31.2*
Cc1nc2cc(NC(=O)N3CCN(c4ccccn4)CC3)ccc2o1	-4.9	-1.0	-0.7	-1.9	0.7	0.9
C=C(C)CNC(=S)N/N=C/c1c(F)cccc1F	-3.4	-1.9	7.3	1.8	11.4	1.4
